Paper PMC10330775 (Experimental cell research, 2023)

Target: T1, RsTSPO WT (Cereibacter sphaeroides, UniProt Q9RFC8)
T1 sequence (Q9RFC8 1-158): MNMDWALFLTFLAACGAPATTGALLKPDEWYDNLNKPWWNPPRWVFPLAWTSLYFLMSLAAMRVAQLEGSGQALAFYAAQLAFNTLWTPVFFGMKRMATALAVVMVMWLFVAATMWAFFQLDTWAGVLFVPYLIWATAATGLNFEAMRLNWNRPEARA
Experiment: tryptophan fluorescence quenching titration, Hill fit
Assay type: binding
Outline: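 Purified wild-type Rhodobacter sphaeroides TSPO, 2.5 uM in 20mM Tris pH 8.0, 150mM NaCl, 0.20% DM, 2mM TCEP, titrated at room temperature with increasing amounts of test compound in DMSO. Emission scanned 290–400 nm, excitation 285 nm. Ligand, buffer and solvent absorption/emission controls run. Kd from Hill-equation fit of the quenching curve.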

Kd: 172 ± 11 µM
Compound: Nc1ccccc1C(=O)C[C@H](N)C(=O)O [Kynurenine]
